In ChEMBL document CHEMBL1132346, “New type of febrifugine analogues, bearing a quinolizidine moiety, show potent antimalarial activity against Plasmodium malaria parasite” (J Med Chem, 1999):
Several values for one entry are separate records, joined by “and”; a condition that tells them apart may be missing. Identical values can stand only once.

What was measured:
FM3A = assay: Compound was tested for cytotoxicity against FM3A mouse mammary cells.; type: functional, cell-based
Mus musculus [1] = assay: Compound was tested for antimalarial activity against mice (Mus musculus) malaria parasite Plasmodium berghei in vivo and the samples were administarted intraperitoneally.; type: functional; details: for ED50: ip
Plasmodium falciparum [2] = assay: In vitro antimalarial activity against chloroquine-sensitive Plasmodium falciparum FCR3; type: functional, organism-based
Plasmodium falciparum [3] = assay: In vitro antimalarial activity against chloroquine-resistant Plasmodium falciparum K1; type: functional, organism-based
[4] = Selectivity is the ratio of antimalarial activity and cytotoxicity; type: functional
Summary of the method: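 Ratio of antimalarial activity to cytotoxicity, with cytotoxicity measured against FM3A mouse mammary cells.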

Plasmodium berghei = assay: In vivo antimalarial activity against Plasmodium berghei infected mice (Mus musculus) by intraperitoneal dose; type: functional
Mus musculus [5] = assay: Compound was tested for antimalarial activity against mice (Mus musculus) malaria parasite Plasmodium berghei in vivo mice (Mus musculus) and the samples were administarted intraperitoneally.; type: functional

Row | SMILES | EC50 (FM3A) [nM] | ED50 (Mus musculus [1]) [µmol/kg] | EC50 (Plasmodium falciparum [2]) [nM] | EC50 (Plasmodium falciparum [3]) [nM] | Selectivity [4] | ED90 (Mus musculus [1]) [µM/kg] | ED90 (Plasmodium berghei) [µM/kg] | ED50 (Plasmodium berghei; ip) [µmol/kg] | ED90 (Mus musculus [5]) [µM/kg]
1 | CC1(C)[C@H](n2cnc3ccccc3c2=O)C(=O)C[C@H]2[C@@H](O)CCCN21 | 2400 | 76 | 2.8 | 4.2 | 857 and 571 | – | – | – | –
2 | CC1(C)[C@@H](n2cnc3ccccc3c2=O)C(=O)C[C@@H]2[C@@H](O)CCCN21 | 380 | 7.3 | 1.6 | 3 | 238 and 127 | 19.4 | – | – | –
3 | O=C(C[C@@H]1NCCC[C@H]1O)Cn1cnc2ccccc2c1=O (single isomer, unassigned) [FEBRIFUGINE] | 170 | 1 | 0.7 | 1.2 | 243 and 142 | 5 | – | – | –
4 | C[C@@H]1CC[C@H]2[C@@H](C)C(=O)O[C@@H]3O[C@@]4(C)CC[C@@H]1[C@]32OO4 [ARTEMISININ] | – | – | – | – | – | – | 46 | 17.7 | –
5 | CCN(CC)CCCC(C)Nc1ccnc2cc(Cl)ccc12 (centres undefined) [CHLOROQUINE] | 32000 | 4.7 | 18 | 130 | – | 9.4 | – | – | –
6 | O=c1c2ccccc2ncn1CC1(O)C[C@@H]2NCCC[C@@H]2O1 (some centres undefined) [ISOFEBRIFUGINE] | 180 | – | 3.4 | 1.8 | 53 and 100 | – | – | – | 5
